Where “and” joins values, the source holds several entries; their conditions need not be identical. Identical values can stand only once.
Tested on: U2OS
Test: Multiplex assay against U2OS
Assay type: toxicity, cell-based
Conditions: human
Summary of the method: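 Live cells carried four stains from seeding: Hoechst33342, BioTracker Green Microtubule Cytoskeleton Dye, MitoTracker Red and Annexin V Alexa Fluor 680. They were imaged on a CQ1 microscope at 37°C and 5% CO2 after compound addition. Using CellPathfinder machine-learning gating, cells were split into Hoechst high-intensity objects or normal cells, normal cells into healthy, pyknosed or fragmented nuclei, and pyknosed cells into mitotic or apoptotic; tubulin, mitochondrial-mass and membrane-permeability phenotypes are per cents of healthy-nucleus cells.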

[1] = 12 h, 1 µM, compound concentration 1 uM
[2] = 12 h, 10 µM, compound concentration 10 uM
[3] = 24 h, 1 µM, compound concentration 1 uM
[4] = 24 h, 10 µM, compound concentration 10 uM
[5] = 48 h, 1 µM, compound concentration 1 uM
[6] = 48 h, 10 µM, compound concentration 10 uM

O=C1COc2nccc(-c3ccccc3F)c2CN1Cc1cc(C(F)(F)F)cc(C(F)(F)F)c1
Population Apoptotic (%) [1]: 52% and 77%
Population Fragmented Nuclei (%) [1]: 19% and 23%
Population Healthy Nuclei (%) [1]: 72% and 67%
Population Hoechst High Intensity Objects (%) [1]: 4% and 2%
Population Membrane Permeable-Phenotype (%) [1]: 6% and 15%
Population Mitochondria Different-Phenotype (%) [1]: 2% and 9%
Population Mitotic Cells (%) [1]: 47% and 22%
Population Normal (%) [1]: 95% and 97%
Population Pyknosed Nuclei (%) [1]: 8%
Population Tubulin-Different-Phenotype (%) [1]: 4% and 11%
Total Cell Count [1]: 252 and 108
Population Apoptotic (%) [2]: 70% and 100%
Population Fragmented Nuclei (%) [2]: 36% and 16%
Population Healthy Nuclei (%) [2]: 47% and 76%
Population Hoechst High Intensity Objects (%) [2]: 3% and 5%
Population Membrane Permeable-Phenotype (%) [2]: 25% and 17%
Population Mitochondria Different-Phenotype (%) [2]: 27% and 23%
Population Normal (%) [2]: 96% and 94%
Population Pyknosed Nuclei (%) [2]: 16% and 7%
Population Tubulin-Different-Phenotype (%) [2]: 25% and 13%
Total Cell Count [2]: 200 and 112
Population Apoptotic (%) [3]: 86% and 83%
Population Fragmented Nuclei (%) [3]: 17% and 18%
Population Healthy Nuclei (%) [3]: 74% and 76%
Population Hoechst High Intensity Objects (%) [3]: 3% and 4%
Population Membrane Permeable-Phenotype (%) [3]: 8% and 12%
Population Mitochondria Different-Phenotype (%) [3]: 3% and 7%
Population Mitotic Cells (%) [3]: 13% and 16%
Population Normal (%) [3]: 96% and 95%
Population Pyknosed Nuclei (%) [3]: 8% and 5%
Population Tubulin-Different-Phenotype (%) [3]: 3% and 5%
Total Cell Count [3]: 291 and 121
Population Apoptotic (%) [4]: 58% and 100%
Population Fragmented Nuclei (%) [4]: 36% and 21%
Population Healthy Nuclei (%) [4]: 43% and 70%
Population Hoechst High Intensity Objects (%) [4]: 5%
Population Membrane Permeable-Phenotype (%) [4]: 21% and 13%
Population Mitochondria Different-Phenotype (%) [4]: 22% and 19%
Population Normal (%) [4]: 94%
Population Pyknosed Nuclei (%) [4]: 19% and 8%
Population Tubulin-Different-Phenotype (%) [4]: 17% and 7%
Total Cell Count [4]: 210 and 126
Population Apoptotic (%) [5]: 84% and 76%
Population Fragmented Nuclei (%) [5]: 16% and 19%
Population Healthy Nuclei (%) [5]: 74% and 69%
Population Hoechst High Intensity Objects (%) [5]: 3%
Population Membrane Permeable-Phenotype (%) [5]: 5% and 8%
Population Mitochondria Different-Phenotype (%) [5]: 3% and 5%
Population Mitotic Cells (%) [5]: 15% and 23%
Population Normal (%) [5]: 96%
Population Pyknosed Nuclei (%) [5]: 9% and 10%
Population Tubulin-Different-Phenotype (%) [5]: 3%
Total Cell Count [5]: 425 and 166
Population Apoptotic (%) [6]: 61% and 85%
Population Fragmented Nuclei (%) [6]: 35% and 25%
Population Healthy Nuclei (%) [6]: 46% and 60%
Population Hoechst High Intensity Objects (%) [6]: 4%
Population Membrane Permeable-Phenotype (%) [6]: 20% and 12%
Population Mitochondria Different-Phenotype (%) [6]: 17% and 12%
Population Mitotic Cells (%) [6]: 38% and 14%
Population Normal (%) [6]: 95%
Population Pyknosed Nuclei (%) [6]: 17% and 14%
Population Tubulin-Different-Phenotype (%) [6]: 11% and 3%
Total Cell Count [6]: 236 and 151

CC(C)COc1ccc(CNC(=O)N(Cc2ccc(F)cc2)C2CCN(C)CC2)cc1 [PIMAVANSERIN]
Population Apoptotic (%) [1]: 84% and 100%
Population Fragmented Nuclei (%) [1]: 23% and 11%
Population Healthy Nuclei (%) [1]: 67% and 80%
Population Hoechst High Intensity Objects (%) [1]: 2% and 0%
Population Membrane Permeable-Phenotype (%) [1]: 6%
Population Mitochondria Different-Phenotype (%) [1]: 3% and 4%
Population Mitotic Cells (%) [1]: 16% and 0%
Population Normal (%) [1]: 97% and 99%
Population Pyknosed Nuclei (%) [1]: 9% and 7%
Population Tubulin-Different-Phenotype (%) [1]: 5% and 6%
Total Cell Count [1]: 265 and 136
Population Apoptotic (%) [2]: 67% and 71%
Population Fragmented Nuclei (%) [2]: 23% and 18%
Population Healthy Nuclei (%) [2]: 48% and 54%
Population Hoechst High Intensity Objects (%) [2]: 5% and 4%
Population Membrane Permeable-Phenotype (%) [2]: 48% and 26%
Population Mitochondria Different-Phenotype (%) [2]: 73% and 70%
Population Mitotic Cells (%) [2]: 32% and 28%
Population Normal (%) [2]: 94% and 95%
Population Pyknosed Nuclei (%) [2]: 27% and 26%
Population Tubulin-Different-Phenotype (%) [2]: 77% and 52%
Total Cell Count [2]: 202 and 124
Population Apoptotic (%) [3]: 92% and 78%
Population Fragmented Nuclei (%) [3]: 22% and 11%
Population Healthy Nuclei (%) [3]: 67% and 80%
Population Hoechst High Intensity Objects (%) [3]: 2% and 1%
Population Membrane Permeable-Phenotype (%) [3]: 10% and 11%
Population Mitochondria Different-Phenotype (%) [3]: 4% and 8%
Population Mitotic Cells (%) [3]: 7% and 21%
Population Normal (%) [3]: 97% and 98%
Population Pyknosed Nuclei (%) [3]: 9% and 8%
Population Tubulin-Different-Phenotype (%) [3]: 6%
Total Cell Count [3]: 294 and 163
Population Apoptotic (%) [4]: 88% and 79%
Population Fragmented Nuclei (%) [4]: 28% and 16%
Population Healthy Nuclei (%) [4]: 40% and 50%
Population Hoechst High Intensity Objects (%) [4]: 10% and 3%
Population Membrane Permeable-Phenotype (%) [4]: 32% and 30%
Population Mitochondria Different-Phenotype (%) [4]: 67% and 75%
Population Mitotic Cells (%) [4]: 11% and 20%
Population Normal (%) [4]: 89% and 96%
Population Pyknosed Nuclei (%) [4]: 31% and 33%
Population Tubulin-Different-Phenotype (%) [4]: 49%
Total Cell Count [4]: 214 and 135
Population Apoptotic (%) [5]: 87% and 92%
Population Fragmented Nuclei (%) [5]: 19% and 12%
Population Healthy Nuclei (%) [5]: 68% and 76%
Population Hoechst High Intensity Objects (%) [5]: 2% and 1%
Population Membrane Permeable-Phenotype (%) [5]: 6% and 5%
Population Mitochondria Different-Phenotype (%) [5]: 5%
Population Mitotic Cells (%) [5]: 12% and 7%
Population Normal (%) [5]: 97% and 98%
Population Pyknosed Nuclei (%) [5]: 12% and 11%
Population Tubulin-Different-Phenotype (%) [5]: 4% and 2%
Total Cell Count [5]: 393 and 234
Population Apoptotic (%) [6]: 98% and 95%
Population Fragmented Nuclei (%) [6]: 38%
Population Healthy Nuclei (%) [6]: 19% and 15%
Population Hoechst High Intensity Objects (%) [6]: 13% and 8%
Population Membrane Permeable-Phenotype (%) [6]: 40% and 66%
Population Mitochondria Different-Phenotype (%) [6]: 56% and 80%
Population Mitotic Cells (%) [6]: 1% and 4%
Population Normal (%) [6]: 86% and 91%
Population Pyknosed Nuclei (%) [6]: 42% and 45%
Population Tubulin-Different-Phenotype (%) [6]: 54% and 71%
Total Cell Count [6]: 222 and 146

— ChEMBL document CHEMBL5724801, “EUbOPEN Chemogenomics Library - Multiplex” (2024)
